This note sets out measurements from ChEMBL document CHEMBL4422620, “Synthesis of novel morpholine, thiomorpholine and N-substituted piperazine coupled 2-(thiophen-2-yl)dihydroquinolines as potent inhibitors of Mycobacterium tuberculosis” (Eur J Med Chem, 2019).

Broadly, the MIC is the lowest concentration that inhibits growth of the organism. Lower therefore signals inhibition by little substance.

In brackets after ≈: the same amount, converted by molar mass.

For data set [1], the system named is Mycobacterium tuberculosis. Nature of the data set: Antitubercular activity against Mycobacterium tuberculosis H37Rv after 7 days by Alamar blue assay. As to conditions: 168 h. In kind it is functional. In outline:
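M. tuberculosis H37Rv inoculum from fresh LJ medium resuspended in 7H9-S (7H9 broth, 0.1% casitone, 0.5% glycerol, OADC), adjusted to McFarland No. 1, diluted 1:20. Serial two-fold drug dilutions in 7H9-S, with growth and sterile controls. Incubated at 37°C in normal atmosphere for 7 days, then Alamar blue added and plates re-incubated overnight. MIC was the lowest concentration fully inhibiting growth.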
A general note: Resazurin is reduced to fluorescent resorufin, in cell work by metabolically active cells.

The nature of data set [2]: Cytotoxicity against human HEK293T cells assessed as inhibition of cell growth at 50 ug/ml after 72 hrs by MTT assay relative to control. The class given is cell-based, HEK-293T. As to conditions: read-out: GI. The gist of the method: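 HEK-293T cells exposed to compounds at 50 μg/mL for 72 h. Viability was read as cellular conversion of MTT to formazan and expressed as percentage inhibition.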

In data set [1], `ClC1=C(CN2CCN(CC3OCCO3)CC2)CCc2nc(-c3cccs3)ccc21` returned an MIC of 12.5 µg/mL (≈ 28.9 µM). The same measure, in the same setting: with `CC(C)(C)OC(=O)N1CCN(CC2=C(Cl)c3ccc(-c4cccs4)nc3CC2)CC1` the figure was 25 µg/mL (≈ 56.1 µM).

For the compound `COc1ccccc1N1CCN(CC2=C(Cl)c3ccc(-c4cccs4)nc3CC2)CC1`, the inhibition at 72 h, 50 ug/ml in data set [2] amounted to 36.7%. In data set [1], this compound displayed an MIC of 6.25 µg/mL (≈ 13.8 µM). Compound `ClC1=C(CN2CCN(c3ccc(Cl)cc3)CC2)CCc2nc(-c3cccs3)ccc21` gave an MIC in data set [1] of 25 µg/mL (≈ 54.8 µM).

Turning to `Fc1ccccc1N1CCN(CC2=C(Cl)c3ccc(-c4cccs4)nc3CC2)CC1`, the inhibition at 72 h, 50 ug/ml in data set [2] was 32.6%. Besides, inhibition of growth in data set [1] (MIC) required 6.25 µg/mL (≈ 14.2 µM). As for `ClC1=C(CN2CCN(Cc3ccc(Cl)cc3)CC2)CCc2nc(-c3cccs3)ccc21`, the MIC in data set [1] is 12.5 µg/mL (≈ 26.6 µM). Still for that read-out and setting: with `FC(F)(F)c1ccc(N2CCN(CC3=C(Cl)c4ccc(-c5cccs5)nc4CC3)CC2)cc1` the figure was 25 µg/mL (≈ 51 µM); with `CC(=O)c1ccc(N2CCN(CC3=C(Cl)c4ccc(-c5cccs5)nc4CC3)CC2)cc1`, 25 µg/mL (≈ 53.9 µM).

In the case of `ClC1=C(CN2CCN(Cc3ccccc3)CC2)CCc2nc(-c3cccs3)ccc21`, in data set [2], the inhibition at 72 h, 50 ug/ml was found to be 19.9%. Also, the lowest concentration to inhibit growth in data set [1] (MIC) was 1.56 µg/mL (≈ 3.58 µM). In the case of `ClC1=C(CN2CCSCC2)CCc2nc(-c3cccs3)ccc21`, the lowest concentration to inhibit growth in data set [1] (MIC) was 25 µg/mL (≈ 68.9 µM). Still for that read-out and setting: with `ClC1=C(CN2CCN(c3ccccc3)CC2)CCc2nc(-c3cccs3)ccc21` the figure was 25 µg/mL (≈ 59.2 µM).

Take `ClC1=C(CN2CCN(c3ccccn3)CC2)CCc2nc(-c3cccs3)ccc21`: the inhibition at 72 h, 50 ug/ml in data set [2] turned out to be 20.1%. Also, in data set [1], the MIC stood at 1.56 µg/mL (≈ 3.69 µM).

With `ClC1=C(CN2CCN(Cc3ccc4c(c3)OCO4)CC2)CCc2nc(-c3cccs3)ccc21`, inhibition of growth in data set [1] (MIC) required 25 µg/mL (≈ 52.1 µM).

For the compound `O=C(C1CC1)N1CCN(CC2=C(Cl)c3ccc(-c4cccs4)nc3CC2)CC1`, in data set [2], the inhibition at 72 h, 50 ug/ml was found to be 28.9%. For the same compound, in data set [1], the MIC stood at 3.12 µg/mL (≈ 7.55 µM). For `ClC1=C(CN2CCOCC2)CCc2nc(-c3cccs3)ccc21` the same measures were 34% and 6.25 µg/mL (≈ 18 µM).

Compound `Cc1ccccc1N1CCN(CC2=C(Cl)c3ccc(-c4cccs4)nc3CC2)CC1` displayed a minimal inhibitory concentration (MIC) in data set [1] of 25 µg/mL (≈ 57.3 µM). On the same count and under the same terms, the result for `O=C(O)c1cn(C2CC2)c2cc(N3CCNCC3)c(F)cc2c1=O` [CIPROFLOXACIN] reads 1.56 µg/mL (≈ 4.71 µM); that for `CC[C@@H](CO)NCCN[C@@H](CC)CO` [ETHAMBUTOL], 3.13 µg/mL (≈ 15.3 µM).

In data set [1], `NNC(=O)c1ccncc1` [ISONIAZID] displayed an MIC of 0.1 µg/mL (≈ 0.729 µM). Same read-out and setting: the result for `CO[C@H]1/C=C/O[C@@]2(C)Oc3c(C)c(O)c4c(O)c(c(/C=N/N5CCN(C)CC5)c(O)c4c3C2=O)NC(=O)/C(C)=C\C=C\[C@H](C)[C@H](O)[C@@H](C)[C@@H](O)[C@@H](C)[C@H](OC(C)=O)[C@@H]1C` [RIFAMPIN] reads 0.2 µg/mL (≈ 0.243 µM).
